The values that follow come from ChEMBL document CHEMBL1649578, “Biofilm formation and effect of caspofungin on biofilm structure of Candida species bloodstream isolates” (2009).

Assay [1] has as its system Candida albicans. Description: Antifungal activity against Candida albicans isolate CA4 planktonic cells after 48 hrs by broth microdilution method. The assay is classed as functional. Particulars: isolate CA4, 48 h. The procedure, abridged: (§1)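 Isolates grown on Sabouraud dextrose agar 24 h at 37°C. MIC is the lowest concentration giving a significant turbidity reduction versus control at 48 h.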
(Dilution methods test growth across graded concentrations, often in twofold steps.)

Assay [2] concerns Candida parapsilosis. In words: Antifungal activity against Candida parapsilosis isolate CP1 planktonic cells after 48 hrs by broth microdilution method. The format is functional. Particulars: Lodderomyces parapsilosis, isolate CP1, 48 h. The procedure, abridged: as §1
Assay [3] has as its system Candida tropicalis. In words: Antifungal activity against Candida tropicalis isolate CT8 planktonic cells after 48 hrs by broth microdilution method. The assay is classed as functional. Particulars: isolate CT8, 48 h. In short, it runs like this:
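CLSI broth microdilution in RPMI 1640; isolate plated on Sabouraud dextrose agar 24 h at 37°C. Drug stock in sterile saline diluted in RPMI, 16 to 0.0625 μg/ml tested. MIC read at 48 h as lowest concentration giving significant turbidity reduction versus control well.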

In assay [4] the test system is Candida albicans. In words: Antifungal activity against Candida albicans isolate CA4 biofilm after 48 hrs by XTT assay. The format is functional. Particulars: isolate CA4, 48 h. The procedure, abridged:
(§2)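 Biofilms of clinical bloodstream isolates grown 24 h in RPMI 1640 (MOPS, pH 7.0) on human-serum-preconditioned silicone disks, after 1.5 h attachment at 37°C from 1 × 10^6 CFU/ml. Washed disks exposed 48 h at 35°C on rocker to 10 doubling dilutions, 0.25–128 μg/ml. XTT-menadione reduction 2 h at 37°C, A490; concentration giving 50% reduction of metabolic activity vs drug-free control; triplicate.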

Assay [5] concerns Candida parapsilosis. Description: Antifungal activity against Candida parapsilosis isolate CP1 biofilm after 48 hrs by XTT assay. The format is functional. Particulars: Lodderomyces parapsilosis, isolate CP1, 48 h. In short, it runs like this: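 Biofilms on serum-preconditioned silicone disks in MOPS-buffered RPMI 1640 (pH 7.0), grown 24 h, PBS-washed, then challenged 48 h at 35°C on a rocker with ten doubling caspofungin dilutions, 0.25–128 μg/ml. Metabolic activity read by XTT-menadione reduction, 2 h at 37°C, A490. SMIC taken as the concentration giving 50% reduction in metabolic activity versus drug-free control. Triplicate.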

Assay [6] concerns Candida tropicalis. Description: Antifungal activity against Candida tropicalis isolate CT8 biofilm after 48 hrs by XTT assay. Particulars: isolate CT8, 48 h. The assay is classed as functional. The procedure, abridged: as §2
Background: Formazan colour is commonly taken as a measure of viable cells.

Assay [7] deals with Candida albicans. In words: Ratio of SMIC for Candida albicans isolate CA4 biofilm to MIC for Candida albicans isolate CA4 planktonic cells. The assay is classed as functional.
The test system of assay [8] is Candida parapsilosis. In words: Ratio of SMIC for Candida parapsilosis isolate CP1 biofilm to MIC for Candida parapsilosis isolate CP1 planktonic cells. The format is functional.
Assay [9] relates to Candida tropicalis. In words: Ratio of SMIC for Candida tropicalis isolate CT8 biofilm to MIC for Candida tropicalis isolate CT8 planktonic cells. The assay is classed as functional.
Assay [10] concerns Candida albicans. In words: Antifungal activity against Candida albicans isolate CA4 biofilm assessed as appearance of collapsed blastospore at 1 ug/ml after 48 hrs by scanning electron microscopy. The assay is classed as functional, organism-based. In short, it runs like this: (§3)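 Silicone disks preconditioned 24 h at 37°C in heat-inactivated human serum, seeded with 1 × 10^6 CFU/ml in MOPS-buffered RPMI 1640 (pH 7.0), 1.5 h attachment at 37°C with shaking, then grown 24 h. Washed biofilms exposed to 1.0, 16 or 128 μg/ml caspofungin in RPMI 1640, 48 h at 35°C on a rocker. Untreated controls in RPMI only. Fixed in 5% glutaraldehyde/cacodylate (pH 6.2), ethanol-dehydrated, HMDS air-dried, examined by SEM. Run in triplicate.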

The subject of assay [11] is Candida albicans. In words: Antifungal activity against Candida albicans isolate CA4 biofilm assessed as appearance of collapsed blastospore at 16 ug/ml after 48 hrs by scanning electron microscopy. The format is functional, organism-based. In short, it runs like this:
as §3

The test system of assay [12] is Candida albicans. Description: Antifungal activity against Candida albicans isolate CA4 biofilm assessed as assessed as appearance of increased number of small blastospore at 128 ug/ml after 48 hrs by scanning electron microscopy. The format is functional, organism-based. In short, it runs like this: as §3
The subject of assay [13] is Candida tropicalis. Description: Antifungal activity against Candida tropicalis isolate CT8 biofilm assessed as appearance of collapsed cell wall at 1 ug/ml after 48 hrs by scanning electron microscopy. The assay is classed as functional, organism-based. The procedure, abridged: as §3
Assay [14] deals with Candida tropicalis. In words: Antifungal activity against Candida tropicalis isolate CT8 biofilm assessed as change in cellular morphology at 16 ug/ml after 48 hrs by scanning electron microscopy. The assay is classed as functional, organism-based. In short, it runs like this: as §3
The test system of assay [15] is Candida tropicalis. In words: Antifungal activity against Candida tropicalis isolate CT8 biofilm assessed as change in cellular morphology at 128 ug/ml after 48 hrs by scanning electron microscopy. The format is functional, organism-based. In short, it runs like this:
as §3

In assay [16] the test system is Candida parapsilosis. Description: Antifungal activity against Candida parapsilosis isolate CP1 biofilm assessed as change in cellular morphology at 1 ug/ml after 48 hrs by scanning electron microscopy. The assay is classed as functional, organism-based. In short, it runs like this: as §3
The test system of assay [17] is Candida parapsilosis. In words: Antifungal activity against Candida parapsilosis isolate CP1 biofilm assessed as change in cellular morphology at 16 ug/ml after 48 hrs by scanning electron microscopy. The format is functional, organism-based. The procedure, abridged:
as §3

The test system of assay [18] is Candida albicans. Description: Antifungal activity against Candida albicans isolate CA4 biofilm assessed as viable fungal count per cm2 of silicone disk at 0.25 ug/ml after 48 hrs […]. The format is functional. In short, it runs like this:
(§4)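 Biofilms grown on serum-preconditioned silicone disks in RPMI 1640 for 24 h, PBS-washed, then exposed 48 h at 35°C on a rocker to caspofungin doubling dilutions spanning 0.25–128 μg/ml. Disks washed and sonicated/vortexed in PBS to release cells. Suspensions diluted in Butterfield buffer and plated on Sabouraud dextrose agar. Viable counts from three disks averaged as CFU/cm2.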

Assay [19] has as its system Candida albicans. In words: Antifungal activity against Candida albicans isolate CA4 biofilm assessed as viable fungal count per cm2 of silicone disk at 0.5 ug/ml after 48 hrs […]. The assay is classed as functional. In short, it runs like this:
as §4

Assay [20] deals with Candida albicans. Description: Antifungal activity against Candida albicans isolate CA4 biofilm assessed as viable fungal count per cm2 of silicone disk at 1 ug/ml after 48 hrs […]. The assay is classed as functional. In short, it runs like this: as §4
In assay [21] the test system is Candida albicans. In words: Antifungal activity against Candida albicans isolate CA4 biofilm assessed as viable fungal count per cm2 of silicone disk at 2 ug/ml after 48 hrs […]. The format is functional. In short, it runs like this:
as §4

The test system of assay [22] is Candida albicans. In words: Antifungal activity against Candida albicans isolate CA4 biofilm assessed as viable fungal count per cm2 of silicone disk at 4 ug/ml after 48 hrs […]. The assay is classed as functional. In short, it runs like this:
as §4

The subject of assay [23] is Candida albicans. Description: Antifungal activity against Candida albicans isolate CA4 biofilm assessed as viable fungal count per cm2 of silicone disk at 8 ug/ml after 48 hrs […]. The format is functional. The procedure, abridged: as §4
Assay [24] has as its system Candida albicans. Description: Antifungal activity against Candida albicans isolate CA4 biofilm assessed as viable fungal count per cm2 of silicone disk at 16 ug/ml after 48 hrs […]. The assay is classed as functional. In short, it runs like this:
as §4

Converted amounts (≈) assume the structure as drawn. The source made the active and inactive calls. No cut-off for these calls is given here.

For `CC[C@H](C)C[C@H](C)CCCCCCCCC(=O)N[C@H]1C[C@@H](O)[C@@H](NCCN)NC(=O)[C@@H]2[C@@H](O)CCN2C(=O)[C@H]([C@H](O)CCN)NC(=O)[C@H]([C@H](O)[C@@H](O)c2ccc(O)cc2)NC(=O)[C@@H]2C[C@@H](O)CN2C(=O)[C@H]([C@@H](C)O)NC1=O` [CASPOFUNGIN], the MIC with Candida albicans [1] amounted to 0.0625 µg/mL (≈ 0.0572 µM); against Candida parapsilosis [2], 0.25 µg/mL (≈ 0.229 µM); with Candida tropicalis [3], 0.0625 µg/mL (≈ 0.0572 µM); against Candida albicans [4] it was 0.5 µg/mL (≈ 0.457 µM); against Candida parapsilosis [5], 4 µg/mL (≈ 3.66 µM); against Candida tropicalis [6], 0.25 µg/mL (≈ 0.229 µM). The figures for the Ratio with Candida albicans [7], in the assay with Candida parapsilosis [8] and with Candida tropicalis [9] were 2, 2 and 16, respectively. Moreover, the outcome in the assay on Candida albicans [10], in the assay on Candida albicans [11], in the assay on Candida albicans [12], in the assay on Candida tropicalis [13], with Candida tropicalis [14] and in the assay on Candida parapsilosis [17] was Active. For the same compound, the result in the assay with Candida tropicalis [15] and with Candida parapsilosis [16] was inactive. Also, the log10cfu stood at 4.4 in the assay with Candida albicans [18]; 3.4 in the assay on Candida albicans [19]; 3.3 in the assay on Candida albicans [20]; 4.7 in the assay with Candida albicans [21]; 5.3 in the assay on Candida albicans [22]; 5.6 in the assay on Candida albicans [23]. Further, in the assay with Candida albicans [24], the log10cfu was 6.2.
